# Test results published in ChEMBL document CHEMBL3853331, “Preparation, Antiepileptic Activity, and Cardiovascular Safety of Dihydropyrazoles as Brain-Penetrant T-Type Calcium Channel Blockers” (J Med Chem, 2016).
# What was measured:
# [1] = molecular target: Voltage-dependent T-type calcium channel subunit alpha-1H (Homo sapiens, UniProt O95180); assay: Inhibition of recombinant T-type calcium channel Cav3.2 (unknown origin) expressed in HEK293 cells assessed as inhibition of CaCl2-induced calcium influx preincubated for 3 mins prior CaCl2 addition by Fluo-4-AM dye-based FLIPR assay; assay type: cell-based
# Chain of Voltage-dependent T-type calcium channel subunit alpha-1H (O95180 whole entry): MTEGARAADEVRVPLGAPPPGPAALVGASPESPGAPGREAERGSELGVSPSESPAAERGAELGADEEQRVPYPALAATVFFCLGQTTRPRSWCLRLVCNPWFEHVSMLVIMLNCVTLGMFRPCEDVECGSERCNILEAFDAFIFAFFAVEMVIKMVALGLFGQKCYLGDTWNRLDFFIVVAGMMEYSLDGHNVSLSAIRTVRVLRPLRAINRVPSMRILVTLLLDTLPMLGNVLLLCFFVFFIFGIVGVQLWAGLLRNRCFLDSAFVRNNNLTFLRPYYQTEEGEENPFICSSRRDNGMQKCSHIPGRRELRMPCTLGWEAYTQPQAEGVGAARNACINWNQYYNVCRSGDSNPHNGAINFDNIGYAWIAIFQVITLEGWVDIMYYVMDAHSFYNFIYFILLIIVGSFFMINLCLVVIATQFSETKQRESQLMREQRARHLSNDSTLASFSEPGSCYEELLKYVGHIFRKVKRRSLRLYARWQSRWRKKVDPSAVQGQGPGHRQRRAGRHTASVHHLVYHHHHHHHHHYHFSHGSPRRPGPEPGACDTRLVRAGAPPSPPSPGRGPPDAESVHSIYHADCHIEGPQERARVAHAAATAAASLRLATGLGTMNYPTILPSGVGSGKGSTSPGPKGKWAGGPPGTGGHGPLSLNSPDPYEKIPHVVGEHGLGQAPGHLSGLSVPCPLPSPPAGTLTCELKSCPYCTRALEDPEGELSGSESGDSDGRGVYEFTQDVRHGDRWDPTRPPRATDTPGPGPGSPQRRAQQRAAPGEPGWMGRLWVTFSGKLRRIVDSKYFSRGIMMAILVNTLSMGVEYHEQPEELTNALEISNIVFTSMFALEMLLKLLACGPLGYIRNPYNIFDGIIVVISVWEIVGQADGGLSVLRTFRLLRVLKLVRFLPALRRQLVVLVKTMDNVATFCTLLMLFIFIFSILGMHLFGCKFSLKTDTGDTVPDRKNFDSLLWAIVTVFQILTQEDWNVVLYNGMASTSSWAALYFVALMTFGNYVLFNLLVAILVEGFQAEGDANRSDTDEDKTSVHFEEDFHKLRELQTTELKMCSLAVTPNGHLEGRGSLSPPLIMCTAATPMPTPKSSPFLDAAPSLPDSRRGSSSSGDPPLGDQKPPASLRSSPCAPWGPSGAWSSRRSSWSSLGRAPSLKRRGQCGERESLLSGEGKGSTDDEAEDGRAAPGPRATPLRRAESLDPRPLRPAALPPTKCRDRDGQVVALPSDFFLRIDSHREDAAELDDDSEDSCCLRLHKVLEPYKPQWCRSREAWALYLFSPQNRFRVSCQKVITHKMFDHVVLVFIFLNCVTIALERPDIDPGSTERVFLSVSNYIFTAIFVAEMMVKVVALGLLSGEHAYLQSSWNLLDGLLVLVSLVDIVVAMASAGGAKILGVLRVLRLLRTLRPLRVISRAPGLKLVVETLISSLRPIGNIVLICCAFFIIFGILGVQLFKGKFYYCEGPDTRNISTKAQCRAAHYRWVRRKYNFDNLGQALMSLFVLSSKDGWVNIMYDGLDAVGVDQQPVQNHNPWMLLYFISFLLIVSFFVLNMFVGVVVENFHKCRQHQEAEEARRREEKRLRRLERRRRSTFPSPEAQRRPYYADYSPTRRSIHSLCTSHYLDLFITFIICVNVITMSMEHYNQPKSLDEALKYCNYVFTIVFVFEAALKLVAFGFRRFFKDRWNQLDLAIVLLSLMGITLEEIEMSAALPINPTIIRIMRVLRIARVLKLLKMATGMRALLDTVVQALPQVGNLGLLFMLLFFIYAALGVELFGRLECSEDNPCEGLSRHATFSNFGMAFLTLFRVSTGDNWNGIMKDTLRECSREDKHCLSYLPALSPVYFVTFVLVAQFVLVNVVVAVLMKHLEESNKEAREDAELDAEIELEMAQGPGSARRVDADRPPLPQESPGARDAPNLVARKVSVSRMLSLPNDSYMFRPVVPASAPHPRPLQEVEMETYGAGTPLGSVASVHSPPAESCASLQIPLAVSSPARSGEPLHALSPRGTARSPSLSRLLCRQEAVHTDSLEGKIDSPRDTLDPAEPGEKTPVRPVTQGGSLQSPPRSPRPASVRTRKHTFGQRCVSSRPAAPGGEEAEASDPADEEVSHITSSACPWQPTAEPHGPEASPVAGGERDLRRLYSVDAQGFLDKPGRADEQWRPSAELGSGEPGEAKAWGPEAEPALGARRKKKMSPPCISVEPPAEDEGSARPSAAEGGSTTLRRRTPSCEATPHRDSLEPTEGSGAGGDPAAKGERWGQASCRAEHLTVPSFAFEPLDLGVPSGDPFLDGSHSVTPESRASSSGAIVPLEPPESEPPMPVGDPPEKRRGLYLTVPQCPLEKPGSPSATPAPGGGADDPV
# How it was run: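 HEK293 cells stably expressing Cav3.2, plated overnight at 37°C, loaded 1 h at 37°C with 3 µM Fluo-4-AM in HBSS/Hepes pH 7.4, then washed. Compound in TEAC buffer (100 mM tetraethylammonium chloride, pH 7.2), 3-fold series from 10 µM to 0.05 nM, 3 min before CaCl2 to a final 10 mM. IC50 fitted sigmoidally to the fluorescence AUC against vehicle signal; mean of at least two independent experiments.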
# [2] = Aqueous solubility of the compound at pH 7 by UV-HPLC method; assay type: physicochemical
# How it was run: (§1)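 Compound dispensed from a 10 mM DMSO stock and the solvent evaporated. Residue stirred 24 h at room temperature in buffer: citrate (55 mM) pH 4.0 or phosphate (67 mM) pH 7.0. Mixture filtered by centrifugation. Filtrate concentration measured by HPLC-UV against calibration solutions.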
# [3] = molecular target: Voltage-dependent L-type calcium channel subunit alpha-1C (Homo sapiens, UniProt Q13936); assay: Inhibition of recombinant […] calcium channel Cav1.2 (unknown origin) expressed in HEK293 cells assessed as inhibition of Kcl-induced calcium influx preincubated for 3 mins prior CaCl2 addition by Fluo-4-AM dye-based FLIPR assay; assay type: cell-based
# Chain of Voltage-dependent L-type calcium channel subunit alpha-1C (Q13936 whole entry): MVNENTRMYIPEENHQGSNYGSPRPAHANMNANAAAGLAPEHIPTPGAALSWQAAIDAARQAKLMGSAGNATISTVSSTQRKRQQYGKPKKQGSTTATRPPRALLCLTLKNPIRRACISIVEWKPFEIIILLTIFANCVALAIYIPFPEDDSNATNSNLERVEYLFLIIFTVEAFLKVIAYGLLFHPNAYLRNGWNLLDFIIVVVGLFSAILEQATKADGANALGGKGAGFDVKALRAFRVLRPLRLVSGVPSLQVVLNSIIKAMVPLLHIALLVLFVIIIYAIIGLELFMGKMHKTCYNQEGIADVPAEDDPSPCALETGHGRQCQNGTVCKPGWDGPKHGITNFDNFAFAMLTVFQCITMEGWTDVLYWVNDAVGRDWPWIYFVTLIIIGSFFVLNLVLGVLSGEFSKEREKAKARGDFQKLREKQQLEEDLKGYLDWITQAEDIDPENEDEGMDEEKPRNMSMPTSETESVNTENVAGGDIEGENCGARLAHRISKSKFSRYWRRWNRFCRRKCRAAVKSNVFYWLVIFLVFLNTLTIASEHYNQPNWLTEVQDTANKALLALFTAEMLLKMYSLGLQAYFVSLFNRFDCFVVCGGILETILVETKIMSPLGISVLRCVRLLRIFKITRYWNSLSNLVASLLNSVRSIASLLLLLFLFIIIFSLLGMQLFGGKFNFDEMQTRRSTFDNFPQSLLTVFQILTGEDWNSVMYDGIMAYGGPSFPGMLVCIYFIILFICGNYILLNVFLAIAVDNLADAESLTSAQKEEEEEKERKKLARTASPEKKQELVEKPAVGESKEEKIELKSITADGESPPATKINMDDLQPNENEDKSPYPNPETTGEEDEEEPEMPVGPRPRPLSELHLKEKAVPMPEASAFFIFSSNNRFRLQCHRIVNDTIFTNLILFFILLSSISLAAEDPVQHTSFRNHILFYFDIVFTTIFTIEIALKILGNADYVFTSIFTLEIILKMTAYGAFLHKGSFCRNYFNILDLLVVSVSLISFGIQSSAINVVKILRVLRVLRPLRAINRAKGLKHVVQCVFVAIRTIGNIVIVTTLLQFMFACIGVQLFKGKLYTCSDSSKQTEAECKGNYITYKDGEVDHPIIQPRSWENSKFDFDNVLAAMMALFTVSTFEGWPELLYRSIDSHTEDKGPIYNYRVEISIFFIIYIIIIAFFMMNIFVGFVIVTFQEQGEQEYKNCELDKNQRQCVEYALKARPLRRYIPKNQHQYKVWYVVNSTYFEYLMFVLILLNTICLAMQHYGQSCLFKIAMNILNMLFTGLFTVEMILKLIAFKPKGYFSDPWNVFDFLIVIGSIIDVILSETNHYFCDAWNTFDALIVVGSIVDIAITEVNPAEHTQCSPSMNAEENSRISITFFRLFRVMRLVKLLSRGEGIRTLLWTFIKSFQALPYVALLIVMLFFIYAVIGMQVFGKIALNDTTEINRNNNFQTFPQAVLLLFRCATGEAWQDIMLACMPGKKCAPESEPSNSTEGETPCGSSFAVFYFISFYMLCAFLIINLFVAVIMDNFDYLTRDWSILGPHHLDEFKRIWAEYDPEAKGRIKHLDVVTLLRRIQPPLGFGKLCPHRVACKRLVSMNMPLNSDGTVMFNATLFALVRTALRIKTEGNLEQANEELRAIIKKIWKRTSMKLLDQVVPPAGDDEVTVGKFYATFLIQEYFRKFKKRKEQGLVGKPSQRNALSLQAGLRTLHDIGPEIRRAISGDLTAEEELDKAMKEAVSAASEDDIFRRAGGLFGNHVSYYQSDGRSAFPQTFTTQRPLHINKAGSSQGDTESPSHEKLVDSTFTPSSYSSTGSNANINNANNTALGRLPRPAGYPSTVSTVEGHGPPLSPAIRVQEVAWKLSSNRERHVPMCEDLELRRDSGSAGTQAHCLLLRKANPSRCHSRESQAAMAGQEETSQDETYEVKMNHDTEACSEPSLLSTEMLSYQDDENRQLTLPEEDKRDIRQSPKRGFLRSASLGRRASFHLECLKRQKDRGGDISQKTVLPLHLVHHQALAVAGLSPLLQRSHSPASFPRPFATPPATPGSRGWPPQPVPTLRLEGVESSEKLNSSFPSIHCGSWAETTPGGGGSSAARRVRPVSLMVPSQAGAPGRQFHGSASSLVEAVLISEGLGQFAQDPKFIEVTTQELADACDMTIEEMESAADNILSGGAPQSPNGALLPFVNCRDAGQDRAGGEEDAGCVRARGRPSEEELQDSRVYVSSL
# How it was run: (§2)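 HEK293 cells stably expressing the channel, seeded overnight and loaded 1 h at 37°C with 3 µM Fluo-4-AM. Compounds given as a 3-fold dilution series from 10 µM to 0.05 nM and incubated 3 min. For T-type channels, dilutions in TEAC buffer and stimulation with 10 mM final CaCl2. For Cav1.2, dilutions in assay buffer and stimulation with 20 mM final KCl. IC50 from area under the fluorescence trace against vehicle; mean of at least two experiments.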
# [4] = Aqueous solubility of the compound at pH 4 by UV-HPLC method; assay type: physicochemical; how it was run: as §1
# [5] = tested on: MDR1; assay: Apparent permeability across apical to basolateral side in MDCK cells expressing MDR1 (unknown origin) at 1 uM; assay type: ADME, cell-based, Canis lupus familiaris; conditions: dog
# How it was run: (§3)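 MDR1-transfected MDCK cell monolayers. Compound tested at 1 µM. Apparent permeability measured in both directions, apical to basolateral and basolateral to apical. Efflux ratio taken from the two directional permeabilities.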
# [6] = tested on: MDR1; assay: Apparent permeability across basolateral to apical side in MDCK cells expressing MDR1 (unknown origin) at 1 uM; assay type: ADME, cell-based, Canis lupus familiaris; conditions: dog; how it was run: as §3
# [7] = tested on: MDR1; assay: Efflux ratio of permeability in MDCK cells expressing MDR1 (unknown origin); assay type: ADME, cell-based, Canis lupus familiaris; conditions: dog; how it was run: as §3
# [8] = molecular target: Voltage-gated inwardly rectifying potassium channel KCNH2 (Homo sapiens, UniProt Q12809); assay: Inhibition of human ERG expressed in CHO cells assessed as potassium tail current measured at -40 mV holding potential after 3 mins by QPatch clamp assay; assay type: cell-based
# How it was run: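 CHO cells stably expressing hERG, automated QPatch recording. 500-ms depolarization to +20 mV from a holding potential of -80 mV. K+ tail current measured at -40 mV. Effect read 3 min after application.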
# [9] = molecular target: Voltage-dependent T-type calcium channel subunit alpha-1G (Homo sapiens, UniProt O43497); assay: Inhibition of T-type calcium channel Cav3.1 (unknown origin) expressed in HEK293 cells assessed as calcium influx by Fluo-4-AM dye-based FLIPR assay; assay type: cell-based; how it was run: as §2
# [10] = molecular target: Voltage-dependent T-type calcium channel subunit alpha-1I (Homo sapiens, UniProt Q9P0X4); assay: Inhibition of T-type calcium channel Cav3.3 (unknown origin) expressed in HEK293 cells assessed as calcium influx by Fluo-4-AM dye-based FLIPR assay; assay type: cell-based; how it was run: as §2
SMILES,IC50 [1] [nM],IC50 [3] [µM],also measured
Cc1ccc(C2(CCN(C)C)CC(c3ccccc3)=NN2C(=O)Nc2ccc(F)cc2)cc1 (stereo not given),240,2.2,solubility [2]: 30 µg/mL; solubility [4]: 42 µg/mL
COc1ccc(C2=NN(C(=O)Nc3ccc(Cl)cc3)[C@](CCO)(c3cccnc3)C2)cc1,55,5.7,Papp A→B at 1 µM [5]: 5.3 ×10⁻⁶ cm/s; Papp B→A at 1 µM [6]: 90 ×10⁻⁶ cm/s; efflux ratio [7]: 17; solubility [2]: 14 µg/mL; solubility [4]: 27 µg/mL
COc1ccc([C@]2(CCO)CC(c3cccnc3)=NN2C(=O)Nc2ccc(Br)cc2)cc1,33,4.8,–
O=C(Nc1ccc(F)cc1)N1N=C(c2ccc(Br)cc2)CC1c1ccc(F)cc1 (stereo not given),16,> 10,solubility [4]: < 1 µg/mL
COc1ccc(C2(CCO)CC(c3cccnc3)=NN2C(=O)Nc2ccc(Br)cc2)cc1 (stereo not given),140,> 10,–
O=C(NC1CCCCC1)N1N=C(c2ccc(Br)cc2)CC1c1ccc(F)cc1 (stereo not given),316,1.34,–
Cc1ccc(C2(CCN3CCOCC3)CC(c3ccccc3)=NN2C(=O)Nc2ccc(F)cc2)cc1 (stereo not given),430,5.9,solubility [2]: 1 µg/mL; solubility [4]: 371 µg/mL
Cc1ccc(C2(CCO)CC(c3ccncc3)=NN2C(=O)Nc2ccc(F)cc2)cc1 (stereo not given),330,8.6,solubility [2]: 35 µg/mL; solubility [4]: 193 µg/mL
CC1CC(c2ccccc2)=NN1C(=O)Nc1ccc(F)cc1 (stereo not given),410,3.9,–
CC(C)NC(=O)N1N=C(c2ccc(Br)cc2)CC1c1ccc(F)cc1 (stereo not given),382,2.36,–
CS(=O)(=O)c1ccc(C2(CCO)CC(c3ccccc3)=NN2C(=O)Nc2ccc(F)cc2)cc1 (stereo not given),420,> 10,Papp A→B at 1 µM [5]: 0.6 ×10⁻⁶ cm/s; Papp B→A at 1 µM [6]: 62 ×10⁻⁶ cm/s; efflux ratio [7]: 104
COCC1(c2ccc(C)cc2)CC(c2ccccc2)=NN1C(=O)Nc1ccc(F)cc1 (stereo not given),350,> 10,–
Cc1ccc(C2(CCN3CCN(C)CC3)CC(c3ccccc3)=NN2C(=O)Nc2ccc(F)cc2)cc1 (stereo not given),690,3.6,solubility [2]: 158 µg/mL; solubility [4]: 477 µg/mL
O=C(Nc1ccc(F)cc1)N1N=C(c2ccccc2)CC1(CO)c1ccc(F)cc1 (stereo not given),70,2.65,solubility [2]: 2 µg/mL
O=C(Nc1ccc(F)cc1)N1N=C(c2ccccc2)CC1(CCO)c1ccccc1 (stereo not given),120,1.94,–
CC(C)(C)NC(=O)CN1CCC(CNC(=O)c2cc(F)cc(Cl)c2)CC1 [ULIXACALTAMIDE],73,–,IC50 [9]: 37 nM; IC50 [10]: 86 nM
CN(C)CCOc1ccc(C2(CCO)CC(c3ccccc3)=NN2C(=O)Nc2ccc(F)cc2)cc1 (stereo not given),> 5300,> 10,–
CC(C)c1ccc(CC(=O)N[C@H](C)c2ccc(OCC(F)(F)F)cn2)cc1 [SUVECALTAMIDE],8.2,–,IC50 [9]: 1.2 nM; IC50 [10]: 1.5 nM
COc1ccc([C@@]2(CCO)CC(c3cccnc3)=NN2C(=O)Nc2ccc(Br)cc2)cc1,> 10000,–,–
COCCOc1ccc(C2(CCO)CC(c3ccccc3)=NN2C(=O)Nc2ccc(F)cc2)cc1 (stereo not given),60,6.3,solubility [2]: 8 µg/mL; solubility [4]: 8 µg/mL

# Now from value to compound, other results behind:
IC50 [1] [nM],SMILES,IC50 [3] [µM],also measured
900,CC1=NN(C(=O)Nc2ccc(F)cc2)C(c2ccc(F)cc2)C1 (stereo not given),> 10,–
420,O=C(NCCc1ccccc1)N1N=C(c2ccc(Br)cc2)CC1c1ccc(F)cc1 (stereo not given),1.88,–
110,O=C(Nc1ccc(F)cc1)N1N=C(c2cc[n+]([O-])cc2)CC1c1ccc(F)cc1 (stereo not given),> 10,–
613,CCc1ccc(NC(=O)N2N=C(c3ccc(Br)cc3)CC2c2ccc(F)cc2)cc1 (stereo not given),> 10,–
447,COc1ccc(NC(=O)N2N=C(c3ccc(Br)cc3)CC2c2ccc(F)cc2)cc1 (stereo not given),> 10,solubility [2]: < 1 µg/mL; solubility [4]: < 1 µg/mL
5390,O=C(c1ccccc1)N1N=C(c2ccc(Br)cc2)CC1c1ccc(F)cc1 (stereo not given),> 10,–
40,CS(=O)(=O)c1ccc(C2CC(c3ccccc3)=NN2C(=O)Nc2ccc(F)cc2)cc1 (stereo not given),> 10,solubility [2]: < 1 µg/mL; solubility [4]: < 1 µg/mL
21,O=C(Nc1ccc(F)cc1)N1N=C(c2ccncc2)C[C@H]1c1ccc(F)cc1,5.4,–
410,CS(=O)(=O)c1ccc(C2CC(c3ccncc3)=NN2C(=O)Nc2ccc(F)cc2)cc1 (stereo not given),> 10,–
46,O=C(Nc1cccc(F)c1)N1N=C(c2ccc(Br)cc2)CC1c1ccc(F)cc1 (stereo not given),> 10,IC50 [8]: > 10 µM
202,O=C(Nc1ccncc1)N1N=C(c2ccccc2)CC1c1ccc(F)cc1 (stereo not given),3.09,–
68,O=C(Nc1ccccc1)N1N=C(c2ccc(Br)cc2)CC1c1ccc(F)cc1 (stereo not given),> 10,IC50 [8]: > 10 µM
281,Fc1ccc(NC(=S)N2N=C(c3ccc(Br)cc3)CC2c2ccc(F)cc2)cc1 (stereo not given),> 10,–
320,O=C(Nc1ccc(F)cc1)N1N=C(c2ccncc2)C[C@@H]1c1ccc(F)cc1,7.8,–
> 10000,O=C(Nc1ccccc1F)N1N=C(c2ccc(Br)cc2)CC1c1ccc(F)cc1 (stereo not given),> 10,solubility [2]: < 1 µg/mL; solubility [4]: < 1 µg/mL
25,O=C(Nc1ccc(F)cc1)N1N=C(c2ccccc2)CC1c1ccc(F)cc1 (stereo not given),> 10,solubility [2]: < 1 µg/mL; solubility [4]: < 1 µg/mL
393,O=C(Nc1ccccn1)N1N=C(c2ccc(Br)cc2)CC1c1ccc(F)cc1 (stereo not given),2.18,–
